According to ChEMBL document CHEMBL2331269, “Design and synthesis of amphiphilic xanthone-based, membrane-targeting antimicrobials with improved membrane selectivity” (J Med Chem, 2013):
Values after ≈ are worked out from the molar mass of the structure shown. Active and inactive are the calls of the source. The rule behind the calls is not given here.

Experiments:
Staphylococcus aureus [1] = assay: Antimicrobial activity against in Staphylococcus aureus assessed as disruption of bacterial membrane at 10 uM by fluorescence microscopy; type: functional, organism-based
Outline: (§1)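 S. aureus DM4001 treated with 10 μM agent and incubated with the membrane-impermeant nucleic-acid dye SYTOX Green. Permeabilization was read as increased fluorescence intensity and confirmed by fluorescence microscopy counting green-stained cells.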

[2] = Hemolytic activity against rabbit erythrocytes after 60 mins by spectrophotometric analysis; type: ADME, cell-based, Oryctolagus cuniculus, Erythrocyte
Staphylococcus aureus [3] = assay: Antibacterial activity against methicillin-resistant Staphylococcus aureus clinical isolate DM21455 after 20 to 22 hrs by CLSI broth macro-dilution method; type: functional
Staphylococcus aureus [4] = assay: Antimicrobial activity against Staphylococcus aureus assessed as disruption of bacterial membrane at 10 uM by SYTOX green uptake assay; type: functional, organism-based; outline: as §1
Staphylococcus aureus [5] = assay: Antibacterial activity against Staphylococcus aureus ATCC 29213 after 20 to 22 hrs by CLSI broth macro-dilution method; type: functional
[6] = Selectivity ratio of HC50 for rabbit erythrocyte to MIC99 for methicillin-resistant Staphylococcus aureus clinical isolate DM21455; type: functional
[7] = Dissociation constant, pKa of the compound; type: physicochemical
[8] = Selectivity ratio of HC50 for rabbit erythrocyte to MIC99 for Staphylococcus aureus ATCC 29213; type: functional
[9] = Partition coefficient, log P of the compound by HPLC analysis; type: physicochemical; settings: octanol/water
Outline: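 Partition coefficient measured by HPLC following OECD guidelines for the testing of chemicals.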

Staphylococcus aureus [10] = assay: Antibacterial activity against methicillin-resistant Staphylococcus aureus DR42412 obtained from sputum isolate after 20 to 22 hrs by CLSI broth macro-dilution method; type: functional
Staphylococcus aureus [11] = assay: Antibacterial activity against methicillin-resistant Staphylococcus aureus DM09808R obtained from eye isolate after 20 to 22 hrs by CLSI broth macro-dilution method; type: functional
Staphylococcus aureus [12] = assay: Antibacterial activity against methicillin-resistant Staphylococcus aureus DM42412 assessed as log reduction in CFU at 0.5 X MIC to 4 X MIC after 8 hrs by surface-spread plate method relative to control; type: functional, organism-based
Staphylococcus aureus [13] = assay: Antibacterial activity against methicillin-resistant Staphylococcus aureus DM21595 assessed as log reduction in CFU at 0.5 X MIC to 4 X MIC after 8 hrs by surface-spread plate method relative to control; type: functional, organism-based
Staphylococcus aureus [14] = assay: Antibacterial activity against methicillin-resistant Staphylococcus aureus DM21595 obtained from wound isolate after 20 to 22 hrs by CLSI broth macro-dilution method; type: functional
Staphylococcus aureus [15] = assay: Antibacterial activity against methicillin-resistant Staphylococcus aureus ATCC 700699 assessed as log reduction in CFU at 0.5 X MIC to 4 X MIC after 8 hrs by surface-spread plate method relative to control relative to control; type: functional, organism-based
Staphylococcus aureus [16] = assay: Antibacterial activity against methicillin-resistant Staphylococcus aureus DM09808R assessed as log reduction in CFU at 0.5 X MIC to 4 X MIC after 8 hrs by surface-spread plate method relative to control; type: functional, organism-based
Staphylococcus aureus [17] = assay: Antibacterial activity against methicillin-resistant Staphylococcus aureus ATCC […] after 20 to 22 hrs by CLSI broth macro-dilution method; type: functional
Staphylococcus aureus [18] = assay: Antibacterial activity against methicillin-resistant Staphylococcus aureus DM21455 assessed as log reduction in CFU at 0.5 X MIC to 4 X MIC after 8 hrs by surface-spread plate method relative to control; type: functional, organism-based
Staphylococcus aureus [19] = assay: Antibacterial activity against methicillin-resistant Staphylococcus aureus DM09808R assessed as log reduction in CFU at 0.5 X MIC to 4 X MIC after 24 hrs by surface-spread plate method relative to control; type: functional
Staphylococcus aureus [20] = assay: Antibacterial activity against methicillin-resistant Staphylococcus aureus DM42412 assessed as log reduction in CFU at 0.5 X MIC to 4 X MIC after 24 hrs by surface-spread plate method relative to control; type: functional
Staphylococcus aureus [21] = assay: Antibacterial activity against methicillin-resistant Staphylococcus aureus DM21595 assessed as log reduction in CFU at 0.5 X MIC to 4 X MIC after 24 hrs by surface-spread plate method relative to control; type: functional
[22] = Toxicity against New Zealand White rabbit corneal epithelium assessed as effect on wound closure at 50 ug/ml by Slit lamp photography relative to control; type: tissue-based, Oryctolagus cuniculus, Cornea; settings: in vivo
Outline: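 A 5 mm corneal epithelial abrasion was made with a sterile trephine and the epithelium removed with a mini blade. Eyes were treated with saline, vancomycin 50 μg/mL, or agent 50 μg/mL. Wound closure was tracked over time from fluorescein-stained photographs of defect size.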

Staphylococcus aureus [23] = assay: Antibacterial activity against methicillin-resistant Staphylococcus aureus ATCC 700699 assessed as log reduction in CFU at 0.5 X MIC to 4 X MIC after 24 hrs by surface-spread plate method relative to control; type: functional
Staphylococcus aureus [24] = assay: Antibacterial activity against methicillin-resistant Staphylococcus aureus DM21455 assessed as log reduction in CFU at 0.5 X MIC to 4 X MIC after 24 hrs by surface-spread plate method relative to control; type: functional
Pseudomonas aeruginosa = assay: Antibacterial activity against Pseudomonas aeruginosa ATCC 27853 after 20 to 22 hrs by CLSI broth macro-dilution method; type: functional
Klebsiella pneumoniae = assay: Antibacterial activity against Klebsiella pneumoniae ATCC 10031 after 20 to 22 hrs by CLSI broth macro-dilution method; type: functional

SMILES	HC50 at 1 h [2]	MIC99 (Staphylococcus aureus [3])	MIC99 (Staphylococcus aureus [5])	Selectivity ratio [6]	pKa [7]	Selectivity ratio [8]	logP ([9]; read-out: logP)	also measured
COc1c(OCCCCBr)cc2oc3cc(OCCCCBr)c(CC=C(C)C)c(O)c3c(=O)c2c1CC=C(C)C	> 200 µM	> 200 µg/mL	> 200 µg/mL	–	–	–	–	Activity (Staphylococcus aureus [1]): inactive; Activity (Staphylococcus aureus [4]): inactive
COc1c(OCCCCN2CCCC2)cc2oc3cc(OCCCCN4CCCC4)c(CC=C(C)C)c(O)c3c(=O)c2c1CC=C(C)C	25 µM	1.56 µg/mL (≈ 2.36 µM)	1.56 µg/mL (≈ 2.36 µM)	16	11.3	16	6.63	–
CCN(CC)CCCOc1cc2oc3cc(OCCCN(CC)CC)c(OC)c(CC=C(C)C)c3c(=O)c2c(O)c1CC=C(C)C	16.3 µM	0.39 µg/mL (≈ 0.612 µM)	0.78 µg/mL (≈ 1.22 µM)	41.7	11	20.9	6.27	–
CCCCCCCCCC(=O)N[C@@H](Cc1c[nH]c2ccccc12)C(=O)N[C@H](CC(N)=O)C(=O)N[C@@H](CC(=O)O)C(=O)N[C@@H]1C(=O)NCC(=O)N[C@@H](CCCN)C(=O)N[C@@H](CC(=O)O)C(=O)N[C@H](C)C(=O)N[C@@H](CC(=O)O)C(=O)NCC(=O)N[C@H](CO)C(=O)N[C@@H]([C@H](C)CC(=O)O)C(=O)N[C@@H](CC(=O)c2ccccc2N)C(=O)O[C@@H]1C	–	0.78 µg/mL (≈ 0.481 µM)	–	–	–	–	–	MIC (Staphylococcus aureus [10]): 0.195 µg/mL (≈ 0.12 µM); MIC (Staphylococcus aureus [11]): 0.195 µg/mL (≈ 0.12 µM); Activity (Staphylococcus aureus [12]): inactive; Activity (Staphylococcus aureus [13]): inactive; MIC (Staphylococcus aureus [14]): 0.78 µg/mL (≈ 0.481 µM); Activity (Staphylococcus aureus [15]): inactive; Activity (Staphylococcus aureus [16]): inactive; MIC (Staphylococcus aureus [17]): 0.78 µg/mL (≈ 0.481 µM); Activity (Staphylococcus aureus [18]): inactive
COc1c(OCCCCN2CCCCC2)cc2oc3cc(OCCCCN4CCCCC4)c(CC=C(C)C)c(O)c3c(=O)c2c1CC=C(C)C	19.3 µM	1.56 µg/mL (≈ 2.26 µM)	0.78 µg/mL (≈ 1.13 µM)	12.3	11.2	24.7	6.93	–
COc1c(OCCCCn2cncn2)cc2oc3cc(OCCCCn4cncn4)c(CC=C(C)C)c(O)c3c(=O)c2c1CC=C(C)C	> 200 µM	> 200 µg/mL	> 200 µg/mL	–	2.2	–	–	logP [9]: 11.08
CCN(CC)CCCCCCOc1cc2oc3cc(OCCCCCCN(CC)CC)c(OC)c(CC=C(C)C)c3c(=O)c2c(O)c1CC=C(C)C	26.5 µM	1.56 µg/mL (≈ 2.16 µM)	1.56 µg/mL (≈ 2.16 µM)	17	11	17	8.39	–
CN[C@H](CC(C)C)C(=O)N[C@H]1C(=O)N[C@@H](CC(N)=O)C(=O)N[C@H]2C(=O)N[C@H]3C(=O)N[C@H](C(=O)N[C@H](C(=O)O)c4cc(O)cc(O)c4-c4cc3ccc4O)[C@H](O)c3ccc(c(Cl)c3)Oc3cc2cc(c3O[C@@H]2O[C@H](CO)[C@@H](O)[C@H](O)[C@H]2O[C@H]2C[C@](C)(N)[C@H](O)[C@H](C)O2)Oc2ccc(cc2Cl)[C@H]1O [VANCOMYCIN]	–	0.78 µg/mL (≈ 0.538 µM)	–	–	–	–	–	FC (Staphylococcus aureus [19]): 3; MIC (Staphylococcus aureus [10]): 0.78 µg/mL (≈ 0.538 µM); FC (Staphylococcus aureus [20]): 3; MIC (Staphylococcus aureus [11]): 0.39 µg/mL (≈ 0.269 µM); MIC (Staphylococcus aureus [14]): 0.39 µg/mL (≈ 0.269 µM); MIC (Staphylococcus aureus [17]): 6.25 µg/mL (≈ 4.31 µM); FC (Staphylococcus aureus [21]): 3; Activity [22]: Non-toxic; FC (Staphylococcus aureus [23]): 3; FC (Staphylococcus aureus [24]): 3
COc1c(OCCCCN2CCOCC2)cc2oc3cc(OCCCCN4CCOCC4)c(CC=C(C)C)c(O)c3c(=O)c2c1CC=C(C)C	> 200 µM	> 200 µg/mL	> 200 µg/mL	–	8.36	–	5.42	–
COc1c(OCCCCn2cccn2)cc2oc3cc(OCCCCn4cccn4)c(CC=C(C)C)c(O)c3c(=O)c2c1CC=C(C)C	> 200 µM	> 200 µg/mL	> 200 µg/mL	–	2.52	–	–	logP [9]: 9.28
COc1c(O)cc2oc3cc(O)c(CC=C(C)C)c(O)c3c(=O)c2c1CC=C(C)C [MANGOSTIN]	9 µM	1.56 µg/mL (≈ 3.8 µM)	1.56 µg/mL (≈ 3.8 µM)	5.77	–	5.77	6.75	MIC (Pseudomonas aeruginosa): > 200 µg/mL; MIC (Klebsiella pneumoniae): > 200 µg/mL
CCN(CC)CCCCCOc1cc2oc3cc(OCCCCCN(CC)CC)c(OC)c(CC=C(C)C)c3c(=O)c2c(O)c1CC=C(C)C	14 µM	0.78 µg/mL (≈ 1.13 µM)	1.56 µg/mL (≈ 2.25 µM)	18	11	9	7.55	–
